The record followed here is PubChem BioAssay.

Each structure is given as a SMILES string. Values without a mark were called inactive. Records with an inconclusive call do not appear. The source made the active and inactive calls.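 The calls were made as follows, unless noted: active = viability at or below 27.92% in each of two runs, the all-compound median minus 4 SD; inconclusive = no clear call, values can overlap the other calls; inactive = the rest.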

The nature of assay [1]: S. cerevisiae growth inhibition in permissive medium (OD615), pilot counter-assay for S. cerevisiae lifespan shortening project, permissive growth control (AID 705;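 active = growth inhibition above 25% in both replicates, a cutoff set 3 SD above the mean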). The settings on record: OD615, 24 h, at 10 µM, active compounds read high. The procedure, abridged: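 System: Engineered DeaD yeast | Buffer or medium: SC raffinose/galactose permissive medium | Doses: 10 µM single dose, 0.25% DMSO | Times: 24 h exposure, 30 °C | Measured by: OD615 turbidity read | Read-out: Yeast growth inhibition indicated by reduced 24 h OD615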

Assay [2] in a line: S. cerevisiae growth inhibition in restrictive medium, OD615, pilot screen, restrictive growth control, yeast lifespan reduction project (AID 706;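 active = growth inhibition above a set limit, 3 SD over mean compound inhibition, in both replicates, cut at about 43% in these data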;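 also: modified DeaD lifespan yeast strain shifted to restrictive glucose medium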). As to conditions: OD615, 48 h, at 10 µM, active compounds read high. In short, it runs like this: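 Assay system: engineered S. cerevisiae DeaD strain; Buffer or medium: CSMM-D glucose medium; Dosing: 10 µM compound, 0.25% DMSO; Times: cell pre-growth 4 h, compound exposure 48 h, 30 °C; Detection: absorbance (optical density) measured at 615 nm.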

Assay [3] in a line: doxorubicin toxicity protection in MRP-1 cells – H69AR cells, CellTiter-Glo, duplicate, MRP-1 activator project, pilot screen (AID 807;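 active = viability increase at or above a cutoff of the median across tested compounds plus 3 SD, cut at about 8.5% in these data, passing the limit was not always enough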;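 also: compound pretreatment 18-22 h then 72 h combined with doxorubicin; 0% = doxorubicin alone and 100% = vehicle without doxorubicin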). As to conditions: H69AR viability with doxorubicin, CellTiter-Glo luminescence; at 10 µM; active compounds read high.
Assay [4] in a line: viability of HCT116 without oncogenic beta-catenin – human colon tumor cells, pilot screen (AID 823;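 active = cell viability at or below a set limit in both duplicate runs, the limit being the all-compound median minus 4 SD, cut at about 23% in these data, passing the limit was not always enough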;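 also: 0% = wells killed by 20 µM Hyamine and 100% = untreated DMSO cell wells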). The settings on record: HCT116 beta-catenin knockout viability, CellTiter-Glo, 60 h; at 10 µM; active compounds read low.
The nature of assay [5]: viability of PTEN-null HCT116 cells – cell-based, HCT116 clonal line, CellTiter-Glo, pilot screen (AID 824).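 Also: 0% = 20 µM Hyamine control and 100% = vehicle cell control.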 As to conditions: HCT116 PTEN-deleted viability, 60 h, at 10 µM, active compounds read low.
The nature of assay [6]: RAM pathway blockade in budding yeast – dse1pr::URA3 reporter, 5-FOA selection, pilot screen (AID 869;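 active = inhibition over a set limit, the all-compound mean plus 3 SD, in both replicate runs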;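 also: 0% = DMSO wells with no growth and 100% = 10 µM 1-NA-PP1 with full growth; RAM network block rescues cells from 5-FOA so hits raise OD615 growth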). The settings on record: S. cerevisiae dse1pr::URA3 5-FOA growth, OD615, 2 d; at 10 µM; active compounds read high; strain carries analog-sensitive mutant Cbk1 kinase.
Assay [7] is described as follows: RAM signaling pathway blockade in yeast – S. cerevisiae, Pdr1DBD-CYC8 efflux-inhibited sensitized strain, primary screen (AID 1298;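 active = RAM network inhibition above 8.4% in each of two replicates, 3 SD over the compound average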;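 also: 0% = DMSO untreated cells without growth and 100% = 10 µM 1-NA-PP1 full growth; higher means more yeast growth rescued from 5-FOA killing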). As to conditions: S. cerevisiae cbk1-as DSE1-URA3 strain, 5-FOA growth OD615, 2 d; at 50 µM; active compounds read high.

As for `Cc1cc(NS(=O)(=O)c2ccc(NC(=O)Nc3ccccc3)cc2)no1`, the growth inhibition in assay [1] was 4.26%; in assay [2], -7.87%. In assay [3], the viability increase is 1.41%. In addition, the viability in assay [4] is 101%; in assay [5] it was 103%. Also, the inhibition in assay [6] was 1.92%. For the same molecule, in assay [7], the RAM network inhibition was 1.02%.

Take `COc1ccc(-c2c(C)oc3c(CN4CCN(C)CC4)c(O)ccc3c2=O)cc1`: the growth inhibition in assay [1] was -13.2%; in assay [2], -13.7%. Also, the viability increase in assay [3] is -8.83%. The values for the viability in assay [4] and in assay [5] were 106% and 96.5%, respectively. Moreover, the inhibition in assay [6] was 0.58%. Besides, in assay [7], the RAM network inhibition is -0.85%.

Turning to `COc1cccc(OCCCCSc2ncccn2)c1`, the growth inhibition in assay [1] is 0.33%; in assay [2] it was 4.57%. In addition, the viability increase in assay [3] is -2.94%. In addition, the viability was 93.2% in assay [4] and 90.2% in assay [5]. For the same molecule, the inhibition in assay [6] was -0.22%. In addition, in assay [7], the RAM network inhibition was 4.14%.

For `NC(=O)C1(S(=O)(=O)c2ccccc2)CCCCC1`, the growth inhibition in assay [1] is -0.22%; in assay [2], -4.29%. For the same molecule, the viability increase in assay [3] is -1.06%. The viability in assay [4] was 97.8%; in assay [5] it was 96.7%. Moreover, the inhibition in assay [6] was 1.43%. In addition, the RAM network inhibition in assay [7] is 4.97%.

For `O=C(NCN1CCc2ccccc2C1)c1cnccn1`, the growth inhibition was -18.3% in assay [1] and -15.1% in assay [2]. The viability increase in assay [3] is -3.49%. Also, the viability was 96.3% in assay [4] and 96.6% in assay [5]. For the same molecule, the inhibition in assay [6] was 3.92%. For the same molecule, the RAM network inhibition in assay [7] was 5.24%.

In the case of `Cc1cnc(C(=O)OCC(=O)Nc2cccc(Cl)c2)cn1`, the growth inhibition in assay [1] was -0.055%; in assay [2] it was 1.48%. The viability increase in assay [3] is -3.1%. Moreover, the viability was 92.5% in assay [4] and 92.3% in assay [5]. The inhibition in assay [6] was 0.405%. Moreover, the RAM network inhibition in assay [7] was 0.67%.

Consider `O=S(=O)(c1cccs1)n1nnc2ccccc21`, for which the growth inhibition was -1.66% in assay [1] and -8.55% in assay [2]. The viability increase in assay [3] was -0.18%. The results for the viability in assay [4] and in assay [5] were 103% and 105%, respectively. Further, in assay [6], the inhibition was 1.33%. Also, in assay [7], the RAM network inhibition was 0.48%.

For `O=C(NCc1cccnc1)c1nnc(Cc2ccc(F)cc2)o1`, the growth inhibition was 7.17% in assay [1] and 2.65% in assay [2]. Also, the viability increase in assay [3] was 2.16%. Moreover, the viability in assay [4] is 98.4%; in assay [5], 103%. Moreover, the inhibition in assay [6] was 0.03%. Further, the RAM network inhibition in assay [7] is 3.62%.

Take `Cc1cc(C)n2nc(Nc3ccccc3)cc2n1`: the growth inhibition in assay [1] is -3.93%; in assay [2], -10.7%. The viability increase in assay [3] is -4.34%. For the same molecule, the results for the viability in assay [4] and in assay [5] were 90.1% and 89.7%, respectively. Besides, the inhibition in assay [6] is 1.97%. Besides, in assay [7], the RAM network inhibition was 4.89%.

Consider `COc1ccc(S(=O)(=O)Nc2cc(Cl)ccc2OC)cc1`, for which the growth inhibition in assay [1] is -12.3%; in assay [2], -21.9%. The viability increase in assay [3] is -6.67%. In addition, the viability is 16.5% (active) in assay [4] and 17.1% (active) in assay [5]. Also, in assay [6], the inhibition was 0.78%. Moreover, the RAM network inhibition in assay [7] is 6.09%.

As for `CN1CCN(Cc2ccc(OCc3ccccc3)cc2)CC1`, the growth inhibition was -3.27% in assay [1] and -1.79% in assay [2]. The viability increase in assay [3] is -2.45%. Also, the results for the viability in assay [4] and in assay [5] were 88.1% and 91.4%, respectively. Also, the inhibition in assay [6] was -0.965%. Also, in assay [7], the RAM network inhibition was -0.47%.

As for `Cc1ccc(S(=O)(=O)/N=C(/Nc2nc(C)cc(C)n2)N2CCOCC2)cc1`, the growth inhibition in assay [1] is -0.825%; in assay [2] it was -15.5%. Moreover, the viability increase in assay [3] was -3.21%. Moreover, the viability in assay [4] was 98.7%; in assay [5] it was 97.4%. Moreover, in assay [6], the inhibition is 1.6%. For the same molecule, in assay [7], the RAM network inhibition is 4.96%.

As for `COCCSc1nc2c(c(=O)[nH]c(=O)n2C)n1Cc1cccc(C)c1`, the growth inhibition was 0.55% in assay [1] and 0.3% in assay [2]. Moreover, in assay [3], the viability increase is -1.81%. Besides, the viability in assay [4] was 90.2%; in assay [5] it was 79.6%. For the same molecule, the inhibition in assay [6] is 1.57%. In addition, in assay [7], the RAM network inhibition was 4.44%.

Regarding `COc1ccc(C(=O)N(Cc2nc(-c3ccc(C)cc3)no2)C(C)C)cc1OC`, the growth inhibition in assay [1] was -12.1%; in assay [2], -6.13%. The viability increase in assay [3] was 1.37%. In addition, the viability in assay [4] was 93.6%; in assay [5] it was 79.3%. Further, in assay [6], the inhibition is 3.8%. In addition, the RAM network inhibition in assay [7] was 5.36%.

Consider `Cc1cc(NC(=O)c2cc(C3CC3)on2)n(-c2ccccc2)n1`, for which the growth inhibition is -16.2% in assay [1] and -17.8% in assay [2]. The viability increase in assay [3] is -0.45%. Moreover, the viability in assay [4] is 101%; in assay [5], 99.6%. Also, in assay [6], the inhibition is 0.355%. Besides, the RAM network inhibition in assay [7] is 8.58%.

As for `O=C(NCc1cn2ccsc2n1)c1c(F)cccc1Cl`, the growth inhibition in assay [1] is -10.2%; in assay [2], -8.81%. In assay [3], the viability increase was 1.01%. Also, the results for the viability in assay [4] and in assay [5] were 107% and 99.6%, respectively. The inhibition in assay [6] was 0.93%. The RAM network inhibition in assay [7] was 2.61%.
